Only a selection was taken, and hits are over-represented in it overall.
L major viab: inhibitors of Leishmania major promastigote growth; Leishmania major promastigotes, resazurin fluorescence viability; AID 1063; 200,000 tested, 9% active; inhibition, % at 10 µM; in the data active = inhibition above about 50%;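 note: promastigotes grown with compound for 44 hours at 28 °C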
S1P4 agonist: agonists of human S1P4 receptor; activation, % at 4.98 µM; O95977; AID 1509; 220,000 tested, 0.35% active; S1P4-expressing cell line, agonist reporter assay; in the data active = activation above about 11%
Target sequence (O95977 whole entry, looked up): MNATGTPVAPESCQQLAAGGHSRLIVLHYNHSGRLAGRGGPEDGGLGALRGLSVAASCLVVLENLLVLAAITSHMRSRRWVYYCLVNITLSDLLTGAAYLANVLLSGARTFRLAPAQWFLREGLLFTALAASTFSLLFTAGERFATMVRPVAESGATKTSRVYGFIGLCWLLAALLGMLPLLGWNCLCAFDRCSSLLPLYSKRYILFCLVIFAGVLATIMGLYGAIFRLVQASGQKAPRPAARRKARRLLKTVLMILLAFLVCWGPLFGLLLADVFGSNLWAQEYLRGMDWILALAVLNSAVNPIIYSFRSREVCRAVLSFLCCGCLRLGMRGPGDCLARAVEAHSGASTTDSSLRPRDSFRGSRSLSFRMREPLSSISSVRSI
MDM2 E3 inh: Mdm2 E3 ligase (human) inhibition. cell-based MDM2 ubiquitination luciferase reporter, 2 h; 0 = plate control, 100 = twice control, blank-subtracted. Q00987. AID 1230. 210,000 tested, 0.11% active. signal enhancement, % at 5 µM;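 active = signal enhancement of 30% or more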;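 note: luminescence tracks abundance of the self-degrading MDM2-luciferase fusion protein; higher signal means inhibition of MDM2 E3 ligase activity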
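Material: Stable MDM2–luciferase fusion reporter cells | Amount: 2000 cells seeded into each well | Dosing: One concentration, 5 µM, with 0.2% DMSO | Incubation: 4 h cell settling then 2 h compound exposure, 37 °C | Measured by: Luciferase luminescence | Read-out basis: % enhancement relative to plate controls after blank subtraction | Benchmarks: Control and blank well means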
S1P3 antagonist: blocks the human S1P3 receptor; Q99500; CHO S1P3 NFAT-BLA reporter, FRET fluorescence, antagonist mode; inhibition, % at 4.98 µM; 170,000 tested, 0.27% active; AID 485;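 active = inhibition above the plate cutoff, the mean inhibition of test wells on that plate plus 3 SD, cut at about 28% in these data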;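 note: cells challenged with S1P at its EC80 of 0.8 µM; blue over green emission ratio from cleaved BLA substrate after 4 h stimulation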
S1P4 antagonist: blocks the human S1P4 receptor. O95977. S1P4-expressing cells, antagonist mode, reporter read-out. 220,000 tested, 0.26% active. inhibition, % at 4.98 µM; in the data active = inhibition above about 29%
Large screens that a line does not name were inactive.

NNC(=S)NC1CCS(=O)(=O)C1 (stereo unspecified)	none (no result: L major viab)
Cc1ccc(Nc2c([N+](=O)[O-])ccc3c2=NC2(CCCCC2)N=3)cc1	L major viab 51 (no result: S1P3 antagonist)
COc1ccc(N2CCN(C(c3cc(OC)ccc3OC)c3nnnn3CC3CCCO3)CC2)cc1 (stereo unspecified)	none (no result: S1P3 antagonist)
COc1cc(/C=N/NC(=O)C(Cc2c[nH]c3ccccc23)NC(=O)OCC(C)C)cc([N+](=O)[O-])c1OCc1ccccc1 (stereo unspecified)	L major viab 91
Cc1sc(N/N=C/c2cccs2)nc1-c1ccccc1	none
Cc1ccc(C2=NC3(CCCCC3)N=C2SCC(=O)Nc2ccc3c(c2)OCCO3)cc1	none (no result: MDM2 E3 inh)
C=CCNC(=S)NNC(=O)c1ccc(OCCC)cc1	none (no result: S1P3 antagonist)
COc1cc(OC)cc(C(=O)N2CCC(n3c(C)nc4cc(F)ccc43)CC2)c1	none
O=C(COC(=O)C1CCC1)Nc1ccc(Oc2ccccc2)cc1	L major viab 67 (no result: S1P3 antagonist)
COC(=O)c1cccc(NC(=O)CCc2cc(OC)c(OC)c(OC)c2)c1	L major viab 59
COC(=O)c1sccc1NC(=O)CC1C(=O)NCCN1C(=O)Nc1ccc(C(F)(F)F)cc1 (stereo unspecified)	none (no result: L major viab)
C=CCn1c(SCc2nc3sc4c(c3c(=O)[nH]2)CCCC4)nc2ccccc2c1=O	L major viab 84
CN1C(=O)c2ccccc2Sc2ccc(NC(=O)NC3CC3)cc21	none
CC(=O)NC(=S)NNC(=O)COc1ccc(Br)cc1	L major viab 87
O=S(=O)(NC1CCCCC1)c1ccc(N2CCOCC2)nc1	none (no result: L major viab)
CCCCC(=O)N/N=C/c1ccc(-c2ccc([N+](=O)[O-])cc2)o1	none
O=C(O)CC1(CC(=O)Nc2cc3ccccc3cn2)CCCCC1	none (no result: L major viab)
COc1ccccc1C(C)NCC(=O)Nc1ccccc1C(F)(F)F (stereo unspecified)	L major viab 60
CCOC(=O)c1cc(-c2ccc(OC)cc2)n(CCC(=O)NC2CCN(Cc3ccccc3)CC2)c1C	L major viab 84
O=C(CCc1ccc(O)cc1)N/N=C/c1coc2ccccc2c1=O	none (no result: L major viab)
O=C(Nc1nc2ccc(Cl)cc2s1)c1ccc(N2CCCCC2)c([N+](=O)[O-])c1	none
COc1cccc(/C=C(/C(=O)OCC(=O)NC2CCCC(C)C2C)c2ccccc2)c1 (stereo unspecified)	L major viab 96
Cc1cccc(NC(=S)NC2CCCCCC2)c1C	L major viab 82
Fc1ccccc1N1CCN(C(c2ccccn2)c2nnnn2C2CCCCC2)CC1 (stereo unspecified)	none
c1ccc(-c2nnnc3ccccc23)cc1	none
COc1ccc(OCC(O)CN2CCCCC2)cc1 (stereo unspecified)	none
O=C(Nc1ccccc1C(=O)OCC(=O)c1c[nH]c2ccccc12)c1ccco1	none
CC(=O)Nc1cccc(C(=O)Nc2cccnc2)c1	none
Cc1cccc(NC(=S)NC2CC3CCCC(C2)N3Cc2ccccc2)c1C (stereo unspecified)	L major viab 87
COc1ccc(Nc2nnc(-c3ccc(N4CCOCC4)c([N+](=O)[O-])c3)c3ccccc23)cc1	L major viab 56.9 (no result: S1P3 antagonist)
Cc1ccc2cccnc2c1N	none
C/C(CC(=O)Nc1ccc(F)cc1)=N\NC(=O)Cc1csc(N)n1	none
CCN1CCN(C(=S)Nc2cccc(C(F)(F)F)c2)CC1	L major viab 60
O=C(Cc1ccc(Cl)cc1Cl)Nc1ccc(OC(F)F)c(Cl)c1	L major viab 52.5
CN1CCN(C(c2cccc(C(F)(F)F)c2)c2nnnn2C(C)(C)C)CC1 (stereo unspecified)	none
Cc1ccc(CNC(=O)C2CCN(S(=O)(=O)c3c(C)noc3C)CC2)cc1	L major viab 99 (no result: S1P3 antagonist)
CC(=O)N1CCc2cc(Br)cc(S(=O)(=O)NCCCN3CCCC(C)C3)c21 (stereo unspecified)	L major viab 99.8
COc1cccc(NC(=O)NCc2c(-c3ccccc3)noc2C)c1	none (no result: L major viab)
Cc1onc(-c2c(F)cccc2Cl)c1C(=O)Nc1cccc(Cn2cccn2)c1	L major viab 63
CC1CC(C)CN(CC(O)COc2ccc3c(c2)CCC3)C1 (stereo unspecified)	L major viab 89 (no result: MDM2 E3 inh)
CCOc1cc(/C=C/c2ccc3cccc([N+](=O)[O-])c3n2)ccc1O	L major viab 73
FC(F)(F)c1ccc(Oc2ccc(Cl)cc2Br)nc1	none
CCN(CC)CCSc1nc2ccccc2c(=S)n1-c1ccccc1	L major viab 81.7
CC(C)C(c1nnnn1Cc1ccccc1)N(Cc1ccco1)Cc1cccs1 (stereo unspecified)	none
COC(=O)c1cc(C(=O)OCC(=O)Nc2ccccc2OC(F)F)cc([N+](=O)[O-])c1	none
Cc1ccc2nc(SCC(=O)Nc3cc(C(F)(F)F)ccc3N3CCOCC3)[nH]c2c1	L major viab 53.3 (no result: S1P3 antagonist)
CCOC(=O)CSC1=C(C#N)C(c2ccc3c(c2)OCO3)CC(=O)N1 (stereo unspecified)	L major viab 73 (no result: S1P3 antagonist)
CCOc1ccc(-c2cn(-c3ccc(OC)cc3)c(SC)n2)cc1	L major viab 51
CCCOc1ccc(C(=O)C(CN2CCCC2)c2ccccc2)cc1 (stereo unspecified)	L major viab 100
C/C(=N/NC(=O)CNC(=O)Cc1ccc(Cl)cc1)c1ccco1	none (no result: L major viab)
CCOC(=O)c1cnc2ccc(OCC)cc2c1NCCN1CCOCC1	L major viab 55
Cc1ccc(C(=O)OC(C)CN2CCN(C)CC2)cc1 (stereo unspecified)	none (no result: L major viab)
CCOC(=O)N1CCN(CCC(=O)Nc2ccc(Br)c(C)c2)CC1	L major viab 85.4
O=c1c(Cc2c(F)cccc2Cl)c(O)ccn1CCCN1CCOCC1	none
CC(=O)c1ccc(OCC(O)CN2CCN(CCN3C(=O)c4cccc5cccc(c45)C3=O)CC2)cc1 (stereo unspecified)	L major viab 91
O=C(Nc1nc2c(s1)CN(Cc1ccccc1)CC2)c1c(F)cccc1F	none
Cc1cc(C)n(-c2nc(Nc3ccccc3C(F)(F)F)nc(-n3nc(C)cc3C)n2)n1	L major viab 100 (no result: S1P3 antagonist)
COc1nc(NCCN2CCOCC2)nc(Nc2ccccc2)n1	none
Cc1ccc(S(=O)(=O)n2cc(-c3ccccc3)c(N)n2)cc1	none (no result: S1P3 antagonist)
Cc1ccc(C)n1-c1ccc(C(=O)NN=C2CCCC2)cc1	none
CC(=O)NC(NC(=S)Nc1cccc(Br)c1)C(Cl)(Cl)Cl (stereo unspecified)	none (no result: L major viab)
CCOC(=O)c1cnc2ccc(C)cc2c1NCCO	none (no result: S1P3 antagonist)
CSc1ccc(NC(=O)N2CC=C(n3c(=O)[nH]c4ccccc43)CC2)cc1	none
Cn1nc(C(=O)NNC(=O)COc2ccccc2)c2ccccc2c1=O	L major viab 55.0
CNC(=S)N1N=C(c2ccc(Br)cc2)CC1c1ccc(OC)cc1 (stereo unspecified)	L major viab 99
O=C(Nc1ccc(S(=O)(=O)NCc2ccco2)cc1)c1ccc2ccccc2n1	L major viab 52
COc1ccccc1OCCn1c(=O)oc2ccc(C)cc21	none
COc1ccc(C(=O)C(CCCCC(CN(C)C)C(=O)c2ccc(OC)cc2)CN(C)C)cc1 (stereo unspecified)	L major viab 100.5 (no result: S1P3 antagonist)
COCCn1c(=NC(=O)c2cc(Cl)sc2Cl)sc2cc(S(N)(=O)=O)ccc21	none
